In brackets after ≈: the same amount, converted by molar mass. Activity calls are given as the source filed them.
Legend:
Cannabinoid receptor 1 [1] = molecular target: T1, Cannabinoid receptor 1 (Homo sapiens, UniProt P21554); assay: Displacement of [3H]CP-55940 from human recombinant CB1 receptor expressed in CHO cells; type: cell-based
Cannabinoid receptor 2 [2] = molecular target: T2, Cannabinoid receptor 2 (Homo sapiens, UniProt P34972); assay: Agonist activity at human recombinant CB2 receptor expressed in CHO cells by [35S]GTP-gamma-S binding assay; type: functional, cell-based
How it was run: (§1)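 Membranes from CHO cells expressing human CB2 (5 µg/well) in Hepes buffer pH 7.4 with 100 mM NaCl, 3 mM MgCl2, 0.2% BSA, 3 µM GDP and 30 µg/mL saponin. Preincubated with compound for 30 min at 30 °C, then 0.1 nM [35S]GTPγS added for a further 30 min at 30 °C. Filtered and counted. Nonspecific binding defined with 10 µM GTPγS.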

Cannabinoid receptor 2 [3] = molecular target: T2, Cannabinoid receptor 2; assay: Agonist activity at human recombinant CB2 receptor expressed in CHO cells by [35S]GTP-gamma-S binding assay relative to CP-55940; type: functional, cell-based
How it was run: as §1, with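 “GTPγS. Emax expressed relative to the maximal response to CP 55,940.” for “GTPγS.”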

Cannabinoid receptor 2 [4] = molecular target: T2, Cannabinoid receptor 2; assay: Displacement of [3H]CP-55940 from human recombinant CB2 receptor expressed in CHO cells; type: cell-based
Cannabinoid receptor 2 [5] = molecular target: T2, Cannabinoid receptor 2; assay: Binding affinity to CB2 receptor
Cannabinoid receptor 1 [6] = molecular target: T1, Cannabinoid receptor 1; assay: Binding affinity to CB1 receptor
Rattus norvegicus [7] = assay: Reversal of mechanical hyperalgesia in Wistar rat at 30mg/kg, po after 1 hr by Randall-Selitto test; type: functional, organism-based
How it was run: (§2)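 Male Wistar rats (200–220 g) given 0.1 mL of 20% yeast suspension into the right hind paw plantar surface. Control paw-withdrawal threshold read by algesiometer 2 h after yeast, then compound given orally in 5% gum arabic vehicle. Threshold re-read at 1 and 3 h. Result expressed as %MPE. Seven rats per group; Dunnett's test versus vehicle.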

[8] = AUC (0 to 8 hrs) in Sprague-Dawley rat at 10 mg/kg, po; type: ADME, organism-based; set-up: time < 8 hr, dose 10 mg/kg, route oral; details: plasma
[9] = Half life in Sprague-Dawley rat at 10 mg/kg, po; type: ADME, organism-based; set-up: dose 10 mg/kg, route oral; details: in vivo
How it was run: (§3)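 Male Sprague–Dawley rats, 7–8 weeks old, dosed orally at 10 mg/kg. Blood taken from the tail vein and plasma stored at -80 °C. Plasma protein-precipitated with acetonitrile/methanol (9:1) containing internal standard, then quantified by LC-MS/MS (ESI, positive MRM). LLOQ 1 ng/mL. Mean ± SD of three animals.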

[10] = Plasma concentration in Sprague-Dawley rat at 10 mg/kg, po after 1.67 hrs; type: ADME, organism-based; set-up: dose 10 mg/kg, route oral; how it was run: as §3
Cannabinoid receptor 2 [11] = molecular target: T3, Cannabinoid receptor 2 (Rattus norvegicus, UniProt Q9QZN9); assay: Displacement of [3H]CP-55940 from […] receptor in Sprague-Dawley rat spleen membrane; type: cell membranes
T3 sequence (Q9QZN9 whole entry): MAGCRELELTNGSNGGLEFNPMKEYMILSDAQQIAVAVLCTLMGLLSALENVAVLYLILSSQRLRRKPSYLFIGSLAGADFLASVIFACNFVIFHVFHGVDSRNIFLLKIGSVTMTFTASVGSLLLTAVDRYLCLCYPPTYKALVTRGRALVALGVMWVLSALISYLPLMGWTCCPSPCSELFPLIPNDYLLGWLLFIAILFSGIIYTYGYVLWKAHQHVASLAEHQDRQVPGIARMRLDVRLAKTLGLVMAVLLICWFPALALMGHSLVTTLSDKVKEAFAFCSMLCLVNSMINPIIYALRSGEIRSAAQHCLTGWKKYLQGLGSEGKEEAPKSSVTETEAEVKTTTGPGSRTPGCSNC
How it was run: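 Rat spleen membranes (100 µg/well) from male Sprague–Dawley rats in Tris-HCl buffer pH 7.4 with 5 mM EDTA, 5 mM MgCl2 and 0.2% BSA. Incubated with varying compound concentrations and 0.57 nM [3H]CP 55,940 at 25 °C for 120 min. Filtered and counted. Nonspecific binding defined with 2 µM CP 55,940.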

[12] = Tmax in Sprague-Dawley rat at 10 mg/kg, po; type: ADME, organism-based; set-up: dose 10 mg/kg, route oral; details: in vivo; how it was run: as §3
Rattus norvegicus [13] = assay: Reversal of mechanical hyperalgesia in Wistar rat at 10 mg/kg, po after 1 hr by Randall-Selitto test; type: functional, organism-based; set-up: dose 10 mg/kg; how it was run: as §2
[14] = Metabolic stability in Sprague-Dawley rat liver microsomes after 15 mins; type: ADME, Microsome; details: read-out: Stability
How it was run: (§4)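 Compound at 5 µM final incubated for 15 min at 37 °C with human or rat liver microsomes (1.0 mg protein/mL) in phosphate buffer with KCl, pH 7.4, plus an NADPH-generating system. Stopped with DMSO, centrifuged, and the remaining compound measured by LC-MS/MS. Run in triplicate.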

Homo sapiens = species on record: Homo sapiens; assay: Selectivity for human CB2 receptor over human CB1 receptor
[15] = Solubility in water at 25 degC; type: physicochemical
How it was run: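 Excess compound shaken in water at room temperature for 24 h, then centrifuged for 10 min at 25 °C. Supernatant diluted in 50% aqueous acetonitrile and quantified by reversed-phase HPLC with UV detection at 230 nm.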

[16] = Metabolic stability in human liver microsomes after 15 mins; type: ADME, Microsome; details: read-out: Stability; how it was run: as §4
Cannabinoid receptor 2 [17] = molecular target: T2, Cannabinoid receptor 2; assay: Agonist activity at CB2 receptor; type: functional
How it was run: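 [³⁵S]GTPγS binding on membranes of CHO cells expressing human CB2. Buffer 20 mM Hepes, 100 mM NaCl, 3 mM MgCl2, 0.2% BSA, 3 µM GDP, 30 µg/mL saponin, pH 7.4. Membranes (5 µg/well) preincubated with compounds 30 min at 30 °C, then 0.1 nM [³⁵S]GTPγS added for 30 min at 30 °C. Filtration and scintillation counting; nonspecific binding with 10 µM GTPγS. EC50 derived; Emax relative to CP 55,940 maximum.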

Cannabinoid receptor 1 [18] = molecular target: T1, Cannabinoid receptor 1; assay: Agonist activity at CB1 receptor; type: functional

T2 sequence (P34972 whole entry): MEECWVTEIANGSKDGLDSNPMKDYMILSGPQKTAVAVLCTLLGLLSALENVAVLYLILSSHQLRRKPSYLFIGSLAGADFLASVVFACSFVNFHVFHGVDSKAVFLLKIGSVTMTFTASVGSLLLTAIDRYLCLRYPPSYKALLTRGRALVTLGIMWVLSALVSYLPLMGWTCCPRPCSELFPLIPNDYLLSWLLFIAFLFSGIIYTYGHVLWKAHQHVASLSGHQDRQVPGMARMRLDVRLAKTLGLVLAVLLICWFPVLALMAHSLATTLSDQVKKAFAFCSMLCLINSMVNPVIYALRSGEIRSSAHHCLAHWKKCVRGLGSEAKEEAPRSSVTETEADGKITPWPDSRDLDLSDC
T1 sequence (P21554 whole entry): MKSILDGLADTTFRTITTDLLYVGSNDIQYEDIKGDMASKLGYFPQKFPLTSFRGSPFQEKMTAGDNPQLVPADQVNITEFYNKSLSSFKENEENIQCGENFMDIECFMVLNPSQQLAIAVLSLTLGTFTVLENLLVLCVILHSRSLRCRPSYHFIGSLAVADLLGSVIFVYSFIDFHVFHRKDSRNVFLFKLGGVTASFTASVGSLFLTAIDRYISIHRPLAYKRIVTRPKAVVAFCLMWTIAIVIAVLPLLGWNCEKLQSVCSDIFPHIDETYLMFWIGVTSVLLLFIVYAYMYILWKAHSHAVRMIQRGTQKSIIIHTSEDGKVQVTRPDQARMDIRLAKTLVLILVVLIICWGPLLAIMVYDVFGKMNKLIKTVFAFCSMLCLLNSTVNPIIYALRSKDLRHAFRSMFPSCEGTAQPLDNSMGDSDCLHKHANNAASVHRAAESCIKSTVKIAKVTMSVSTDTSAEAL

Row | SMILES | IC50 (Cannabinoid receptor 1 [1]) | EC50 (Cannabinoid receptor 2 [2]) | Emax (Cannabinoid receptor 2 [3]) | IC50 (Cannabinoid receptor 2 [4]) | also measured
1 | Cn1c(C(C)(C)C)c/c(=N\C(=O)c2cccc(C(F)(F)F)c2F)n1CC1CCCC1 | 810 nM | 0.79 nM | 67% |  | 
2 | Cc1c(C(=O)/N=c2\cc(C(C)(C)C)n(C)n2CC2CC2)cccc1C(F)(F)F | 1300 nM | 4.4 nM | 73% | 11 nM | 
3 | CC1(C)C(C(=O)c2cn(CCN3CCOCC3)c3ccccc23)C1(C)C |  |  |  |  | IC50 (Cannabinoid receptor 2 [5]): 0.77 nM
4 | CCOCCn1/c(=N/C(=O)c2cccc(C(F)(F)F)c2F)cc(C(C)(C)C)n1C | 870 nM | 1.1 nM | 82% | 3.7 nM | 
5 | Cn1c(C(C)(C)C)c/c(=N\C(=O)c2cccc(C(F)(F)F)c2)n1CC1CC1 |  |  |  | 51 nM | 
6 | CN1CCCCC1Cn1cc(C(=O)c2cc([N+](=O)[O-])ccc2I)c2ccccc21 (stereo not given) |  |  |  |  | IC50 (Cannabinoid receptor 1 [6]): 280 nM; IC50 (Cannabinoid receptor 2 [5]): 3.4 nM
7 | CC(C)(C)c1c/c(=N\C(=O)c2cccc(C(F)(F)F)c2)n(CC2CC2)s1 |  |  |  | 9.5 nM | 
8 | Cc1c(C(C)C)o/c(=N\C(=O)c2cccc(C(F)(F)F)c2)n1CC1CC1 |  |  |  | 24 nM | 
9 | Cn1c(C(C)(C)C)c/c(=N\C(=O)c2cccc(C(F)(F)F)c2F)n1CC1CC1 | 4000 nM | 1.8 nM | 85% | 2.9 nM | Activity (Rattus norvegicus [7]): Active; AUC(0-t) at 8 h [8]: 2160 ng·h/mL; half-life [9]: 2.47 h; Cmax [10]: 545 ng/mL; IC50 (Cannabinoid receptor 2 [11]): 1.4 nM; Tmax [12]: 1.67 h; Activity (Rattus norvegicus [13]): Active; remaining at 0.25 h [14]: 86%; Ratio IC50 (Homo sapiens): 1400; solubility [15]: 59 µg/mL (≈ 148 µM); remaining at 0.25 h [16]: 92%
10 | CC(C)OCCn1/c(=N/C(=O)c2cccc(C(F)(F)F)c2F)cc(C(C)(C)C)n1C | 760 nM | 0.85 nM | 76% | 2.6 nM | 
11 | O=C(NCC1CCOCC1)c1cnc(Nc2ccc(Cl)cc2Cl)nc1C(F)(F)F [GW842166X] |  |  |  |  | EC50 (Cannabinoid receptor 2 [17]): 50 nM; EC50 (Cannabinoid receptor 1 [18]): > 30000 nM
12 | CC(C)(C)c1c/c(=N\C(=O)c2cccc(C(F)(F)F)c2)n(CC2CC2)o1 |  |  |  | 46 nM | 
13 | Cn1c(C(C)(C)C)c/c(=N\C(=O)c2cccc(C(F)(F)F)c2Cl)n1CC1CC1 | 2200 nM | 1.5 nM | 82% | 3.7 nM | 
14 | CC(C)(C)c1nn(CC2CC2)/c(=N/C(=O)c2cccc(C(F)(F)F)c2)s1 |  |  |  | 300 nM | 
15 | Cc1ccc(C(F)(F)F)cc1C(=O)/N=c1\cc(C(C)(C)C)n(C)n1CC1CC1 |  |  |  | 88 nM | 
16 | Cn1c(C(C)(C)C)c/c(=N\C(=O)c2cccc(C(F)(F)F)c2F)n1CC1CCC1 | 940 nM | 0.32 nM | 96% | 1.7 nM | 
17 | Cc1c(C(C)(C)C)s/c(=N\C(=O)c2cccc(C(F)(F)F)c2)n1CC1CC1 |  |  |  |  | Ratio IC50 (Homo sapiens): 270; solubility [15]: < 0.1 µg/mL
18 | Cn1c(C(C)(C)C)c/c(=N\C(=O)c2cc(C(F)(F)F)ccc2F)n1CC1CC1 | 3700 nM | 8.8 nM | 90% | 23 nM | 

Source: ChEMBL document CHEMBL1143973, “Imine derivatives as new potent and selective CB2 cannabinoid receptor agonists with an analgesic action” (Bioorg Med Chem, 2008)
